Active and inactive are the calls of the source. The calls are words filed in the database; no cut-off is given here.

In assay [1] the test system is Plasmodium falciparum. The assay is described as follows: Antimalarial activity against Plasmodium falciparum 3D7 infected in erythrocyte assessed as reduction in endocytic vesicle content after 8 hrs by immunofluorescence microscopy. Type of assay: functional, organism-based. The essentials:
(§1)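 Cultures left untreated or given quinoline for 8 h, then parasites freed by saponin lysis, fixed on polylysine-coated coverslips with paraformaldehyde and glutaraldehyde, permeabilized in Triton X-100, and stained with rabbit anti-Hb antiserum and TRITC-conjugated goat anti-rabbit antibody. Hb transport vesicles counted by fluorescence microscopy in 100 randomly chosen parasites per sample; mean per parasite ± SEM.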

Assay [2] has as its system Plasmodium falciparum. Put plainly: Antimalarial activity against early trophozoite-stage Plasmodium falciparum 3D7 infected in erythrocyte assessed as reduction in parasite hemoglobin content at 5 times IC50 after 8 hrs in presence of 40 uM protease inhibitor ALLN. Type of assay: functional, organism-based.
Assay [3] has as its system Plasmodium falciparum. The assay is described as follows: Antimalarial activity against schizont-stage Plasmodium falciparum 3D7 infected in erythrocyte assessed as inhibition of horseradish peroxidase(HRP) uptake after 10 hrs by colorimetric peroxidase assay. Type of assay: functional, organism-based. The essentials: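 Erythrocytes preloaded with HRP by hypotonic lysis, then infected by incubation with enriched schizont-infected cells. Parasites exposed to quinolines for 10 h, released with saponin, washed, and lysed in Triton X-100. HRP measured colorimetrically with O-phenylenediamine at 450 nm. Significance vs control taken at P < 0.05.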

For assay [4], the system named is Plasmodium falciparum. Put plainly: Antimalarial activity against early trophozoite-stage Plasmodium falciparum 3D7 infected in erythrocyte assessed as reduction in parasite hemoglobin content at 5 times IC50 after 8 hrs. Type of assay: functional.
Assay [5] has as its system Plasmodium falciparum. The assay is described as follows: Antimalarial activity against early trophozoite-stage Plasmodium falciparum 3D7 infected in erythrocyte assessed as reduction in parasite hemoglobin content at 5 times IC50 after 8 hrs in presence of 40 uM protease inhibitor E64. Type of assay: functional, organism-based.
In assay [6] the test system is Plasmodium falciparum. The assay is described as follows: Antimalarial activity against Plasmodium falciparum 3D7 infected in erythrocyte assessed as increase in vesicle content after 8 hrs by immunofluorescence microscopy. Type of assay: functional, organism-based. A digest of the protocol: as §1

Take `CCCCN(CCCC)CCC(O)c1cc2c(Cl)cc(Cl)cc2c2cc(C(F)(F)F)ccc12` (stereo not given) [HALOFANTRINE]: the inhibition result in the assay with Plasmodium falciparum [1], with Plasmodium falciparum [2], in the assay on Plasmodium falciparum [3] and in the assay on Plasmodium falciparum [5] was “Active” throughout. Besides, the “inhibition (INH)” value in the assay on Plasmodium falciparum [4] worked out at 64%.
`C=C[C@H]1CN2CC[C@H]1C[C@H]2[C@H](O)c1ccnc2ccc(OC)cc12` [QUININE]: the inhibition result in the assay on Plasmodium falciparum [1], in the assay with Plasmodium falciparum [2], with Plasmodium falciparum [3] and in the assay on Plasmodium falciparum [5] was “Active” throughout. In addition, the “inhibition (INH)” value with Plasmodium falciparum [4] came to 84%.
As for `CCN(CC)Cc1cc(Nc2ccnc3cc(Cl)ccc23)ccc1O`, the inhibition entry in the assay on Plasmodium falciparum [2], in the assay with Plasmodium falciparum [3], with Plasmodium falciparum [4] and with Plasmodium falciparum [5] was “inactive” each time. In the assay on Plasmodium falciparum [6], the inhibition result was “Active”.
For `OC(c1cc(C(F)(F)F)nc2c(C(F)(F)F)cccc12)C1CCCCN1` (stereo not given) [MEFLOQUINE], the inhibition result with Plasmodium falciparum [1] and with Plasmodium falciparum [3] was “Active” throughout. For the same compound, the inhibition entry with Plasmodium falciparum [2] and with Plasmodium falciparum [5] was “inactive” each time. Moreover, in the assay on Plasmodium falciparum [4], the “inhibition (INH)” value was found to be 83%.
Regarding `CCN(CC)CCCC(C)Nc1ccnc2cc(Cl)ccc12` (stereo not given), the inhibition entry in the assay with Plasmodium falciparum [2], with Plasmodium falciparum [3], in the assay on Plasmodium falciparum [4] and in the assay with Plasmodium falciparum [5] was “inactive” in each case. Besides, the inhibition result with Plasmodium falciparum [6] was “Active”.

Values taken from ChEMBL document CHEMBL1255338, “Differential effects of quinoline antimalarials on endocytosis in Plasmodium falciparum” (2008).
